Measurements as given in ChEMBL document CHEMBL2424527, “Doxorubicin-antioxidant co-drugs” (Bioorg Med Chem Lett, 2013).
Activity calls are given as the source filed them. The rule behind the calls is not given here.

Tests used:
MDA-MB-231 [1] = test: Cellular uptake in human MDA-MB-231 cells at 5 umol/L after 24 hrs by spectrofluorimetry; format: ADME, cell-based; details: mda-mb-231, 24 h, 5 µM
Summary of the method: (§1)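 Cells exposed 24 h to 5 μmol/L drug. Doxorubicin in whole-cell lysates read fluorimetrically at ex 475/em 553 nm, cell-free blank subtracted. Converted to nmol/mg cell protein via calibration curve. Duplicate measurements; means ± SD, n = 3.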

MDA-MB-231 [2] = test: Antioxidant activity in human MDA-MB-231 cells assessed as intracellular ROS level at 5 umol/L after 24 hrs by DCFDA-AM staining-based spectrofluorimetry; format: functional, cell-based
Summary of the method: (§2)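 Cells rinsed in PBS, loaded with 10 μmol/L DCFDA-AM for 10 min at 37°C, washed, resuspended in PBS. DCFH fluorescence read at ex 490/em 530 nm, cell-free blank subtracted, converted to nmol/mg cell protein by titration curve. Means ± SD; ANOVA with Tukey's test.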

MCF7 [3] = test: Drug efflux in human MCF7 cells at 1 to 100 umol/L incubated for 20 mins prior to compound wash out measured after 10 mins by spectrofluorimetry; format: ADME, cell-based; details: mcf7, 20 min
Summary of the method: (§3)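 Doxorubicin in whole-cell lysates measured fluorimetrically at ex 475/em 553 nm, blank subtracted, converted to nmol/mg cell protein by calibration curve. Kinetic values fitted to Michaelis-Menten equation to obtain Vmax and Km.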

H9c2 [4] = test: Antioxidant activity in rat H9c2 cells assessed as intramitochondrial ROS level at 5 umol/L after 24 hrs by DCFDA-AM staining-based spectrofluorimetry; format: functional, cell-based
Summary of the method: (§4)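 Mitochondria freshly isolated from cells grown 24 h with 5 μmol/L compound. DCFDA-AM loading and fluorescence read (ex 490/em 530 nm) as for whole cells, blank subtracted. Values expressed as nmol/mg mitochondrial protein. Measured in duplicate; means ± SD.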

MCF7 [5] = test: Cytotoxicity against human MCF7 cells assessed as LDH release at 5 umol/L after 24 hrs; format: functional, cell-based
Summary of the method: (§5)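 Cells exposed 24 h to 5 μmol/L compound. Medium centrifuged 12,000 × g, 15 min; cells sonicated in 82.3 mmol/L triethanolamine phosphate-HCl pH 7.6. LDH read at 340 nm over 6 min in medium and lysate, in duplicate. Extracellular activity given as % of total; means ± SD, n = 4.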

MCF7 [6] = test: Cellular uptake in human MCF7 cells at 5 umol/L after 24 hrs by spectrofluorimetry; format: ADME, cell-based; details: mcf7, 24 h, 5 µM; summary of the method: as §1
H9c2 [7] = test: Antioxidant activity in rat H9c2 cells assessed as intracellular malonyldialdehyde level at 5 umol/L after 24 hrs by spectrofluorimetry; format: functional, cell-based
H9c2 [8] = test: Drug efflux in rat H9c2 cells at 1 to 100 umol/L incubated for 20 mins prior to compound wash out measured after 10 mins by spectrofluorimetry; format: ADME, cell-based; details: h9c2, 20 min; summary of the method: as §3
MDA-MB-231 [9] = test: Cytotoxicity against human MDA-MB-231 cells assessed as LDH release at 5 umol/L after 24 hrs; format: functional, cell-based; summary of the method: as §5
H9c2 [10] = test: Cytotoxicity against rat H9c2 cells assessed as LDH release at 5 umol/L after 24 hrs; format: cell-based; details: h9c2, 24 h, 5 µM; summary of the method: as §5
[11] = Cellular uptake in human MCF7 cell nucleus at 5 umol/L after 24 hrs by fluorimetric analysis; format: ADME, cell-based; details: mcf7, 24 h, 5 µM
Summary of the method: (§6)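 Cells incubated 24 h with 5 μmol/L drug. Doxorubicin measured fluorimetrically in nuclear or mitochondrial extracts, in duplicate. Means ± SD, n = 3.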

H9c2 [12] = test: Cellular uptake in rat H9c2 cells at 5 umol/L after 24 hrs by spectrofluorimetry; format: ADME, cell-based; details: h9c2, 24 h, 5 µM; summary of the method: as §1
MCF7 [13] = test: Antioxidant activity in human MCF7 cells assessed as intramitochondrial ROS level at 5 umol/L after 24 hrs by DCFDA-AM staining-based spectrofluorimetry; format: functional, cell-based; summary of the method: as §4
MCF7 [14] = test: Antioxidant activity in human MCF7 cells assessed as intracellular ROS level at 5 umol/L after 24 hrs by DCFDA-AM staining-based spectrofluorimetry; format: functional, cell-based; summary of the method: as §2
MDA-MB-231 [15] = test: Antioxidant activity in human MDA-MB-231 cells assessed as intramitochondrial ROS level at 5 umol/L after 24 hrs by DCFDA-AM staining-based spectrofluorimetry; format: functional, cell-based; summary of the method: as §4
Homo sapiens = species: Homo sapiens; test: Inhibition of human topoisomerase 2 using supercoiled pHOT1 as substrate at 1 to 50 umol/L by agarose gel electrophoresis
Summary of the method: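 Purified human topoisomerase II incubated with supercoiled pHOT1 plasmid and drug at 1, 5, 25, 50 μmol/L, using a commercial topoisomerase II drug screening kit. Etoposide at 5, 50, 100 μmol/L served as positive control.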

MDA-MB-231 [16] = test: Drug efflux in human MDA-MB-231 cells at 1 to 100 umol/L incubated for 20 mins prior to compound wash out measured after 10 mins by spectrofluorimetry; format: ADME, cell-based; details: mda-mb-231, 20 min; summary of the method: as §3
MDA-MB-231 [17] = test: Antioxidant activity in human MDA-MB-231 cells assessed as intracellular malonyldialdehyde level at 5 umol/L after 24 hrs by spectrofluorimetry; format: functional, cell-based
[18] = Cellular uptake in human MDA-MB-231 cell nucleus at 5 umol/L after 24 hrs by fluorimetric analysis; format: ADME, cell-based; details: mda-mb-231, 24 h, 5 µM; summary of the method: as §6
MCF7 [19] = test: Antioxidant activity in human MCF7 cells assessed as intracellular malonyldialdehyde level at 5 umol/L after 24 hrs by spectrofluorimetry; format: functional, cell-based
H9c2 [20] = test: Antioxidant activity in rat H9c2 cells assessed as intracellular ROS level at 5 umol/L after 24 hrs by DCFDA-AM staining-based spectrofluorimetry; format: functional, cell-based; summary of the method: as §2
[21] = Cellular uptake in human MCF7 cell mitochondria at 5 umol/L after 24 hrs by fluorimetric analysis; format: ADME; details: mcf7, 24 h, 5 µM; summary of the method: as §6
[22] = Cellular uptake in rat H9c2 cell nucleus at 5 umol/L after 24 hrs by fluorimetric analysis; format: ADME, cell-based; details: h9c2, 24 h, 5 µM; summary of the method: as §6
[23] = Cellular uptake in human MDA-MB-231 cell mitochondria at 5 umol/L after 24 hrs by fluorimetric analysis; format: ADME; details: mda-mb-231, 24 h, 5 µM; summary of the method: as §6
[24] = Cellular uptake in rat H9c2 cell mitochondria at 5 umol/L after 24 hrs by fluorimetric analysis; format: ADME; details: h9c2, 24 h, 5 µM; summary of the method: as §6

Row | Drug uptake (MDA-MB-231 [1]) | Km (MCF7 [3]) | Vmax (MCF7 [3]) | Drug uptake (MCF7 [6]) | Km (H9c2 [8]) | Vmax (H9c2 [8]) | Drug uptake [11] | Drug uptake (H9c2 [12]) | inhibition (Homo sapiens) | Km (MDA-MB-231 [16]) | Vmax (MDA-MB-231 [16]) | Structure (SMILES) | Activity (MDA-MB-231 [2]) | Activity (H9c2 [4]) | Activity (MCF7 [5]) | Activity (H9c2 [7]) | Activity (MDA-MB-231 [9]) | Activity (H9c2 [10]) | Activity (MCF7 [13]) | Activity (MCF7 [14]) | Activity (MDA-MB-231 [15]) | other results
1 | Active | 1.88 nmol/mg | 18.9 nmol/min/mg | Active | 1.96 nmol/mg | 11.89 nmol/min/mg | Active | Not Active | Active | 1.35 nmol/mg | 33.11 nmol/min/mg | COc1cccc2c1C(=O)c1c(O)c3c(c(O)c1C2=O)C[C@@](O)(C(=O)CO)C[C@@H]3O[C@H]1C[C@H](N)[C@H](O)[C@H](C)O1 [DOXORUBICIN] | inactive | Active | Active | Active | Active | Toxic | Active | Active | inactive | Activity (MDA-MB-231 [17]): inactive; Drug uptake [18]: Active; Activity (MCF7 [19]): Active; Activity (H9c2 [20]): Active
2 | Active |  |  | Active |  |  |  | Active |  |  |  | COc1cccc2c1C(=O)c1c(O)c3c(c(O)c1C2=O)C[C@@](O)(C(=O)COC(=O)/C=C/c1ccc(O)c(O)c1)C[C@@H]3O[C@H]1C[C@H](N)[C@H](O)[C@H](C)O1.Cl |  |  | Active |  | inactive | Toxic |  |  |  | 
3 | Active | 1.83 nmol/mg | 11.1 nmol/min/mg | Active | 2.01 nmol/mg | 11.7 nmol/min/mg | Active | Not Active | Active | 1.25 nmol/mg | 16.53 nmol/min/mg | COc1cc(/C=C/C(=O)OCC(=O)[C@]2(O)Cc3c(O)c4c(c(O)c3[C@@H](O[C@H]3C[C@H](N)[C@H](O)[C@H](C)O3)C2)C(=O)c2c(OC)cccc2C4=O)ccc1O.Cl | inactive | Active | Active | Active | Active | Toxic | Active | Active | inactive | Drug uptake [21]: Active; Drug uptake [22]: Active; Drug uptake [23]: Active; Drug uptake [24]: Active; Activity (MDA-MB-231 [17]): inactive; Drug uptake [18]: Active; Activity (MCF7 [19]): Active; Activity (H9c2 [20]): Active
